Where a SMILES comes first, the peptide text is derived from it. The star is where a group is joined. X1 = COc1cccc2c1C(=O)c1c(O)c3c(c(O)c1C2=O)C[C@@](O)(/C(C)=N/OCC(=O)*)C[C@@H]3O[C@H]1C[C@H](N)[C@H](O)[C@H](C)O1

Data set [1] can be described thus: Stability in human plasma assessed as parent compound remaining at 30 uM measured after 1 hr by LC/MS analysis. The format is ADME, cell-free. An outline of the steps: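 Conjugates were incubated in 90% human plasma from a healthy volunteer. Samples were taken at 0, 5 and 60 min and analysed by HPLC-MS.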
Data set [2] is described as follows: Drug metabolism in rat liver lysosomes homogenate assessed as Dau-containing metabolite formation at 0.05 ug/ul after 24 hrs by LC-MS analysis. The format is ADME, subcellular, Lysosome. The conditions noted are these: tissue homogenate. An outline of the steps:
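Conjugates and rat liver lysosomal homogenate were each used at 0.05 µg/µL. Samples were taken at 0, 1, 3, 6 and 24 h. Metabolites were identified by LC-MS on a C18 column with a formic acid/acetonitrile gradient.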

The next data set deals with 4T1. Briefly: Cytostatic activity against mouse 4T1 cells preincubated for 24 hrs under serum free condition followed by compound washout and further incubation for 48 hrs in presence of serum by MTT assay. The format is functional, cell-based. The gist of the method:
(§1)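 Cells were grown at 37 °C in 5% CO2 in medium with 10% heat-inactivated FBS (20% for OVCAR-3) plus penicillin/streptomycin. The medium was RPMI-1640 for most lines, DMEM for U-87 MG and MRC-5, and IMDM for PE/CA-PJ lines. Seeding was 3×10^3–10×10^3 cells per well. Cells had 24 h compound exposure, a wash, and 48 h further culture. Read-out was MTT, normalized to untreated cells and fitted by nonlinear regression for IC50.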
(Tetrazolium assays rely on reduction of a dye to a coloured formazan, in cell work by metabolically active cells.)

The subject of data set [3] is HCT-116. Briefly: Cytostatic activity against human HCT116 cells preincubated for 24 hrs under serum free condition followed by compound washout and further incubation for 48 hrs in presence of serum by MTT assay. The format is functional, cell-based. An outline of the steps: as §1
The next data set concerns CT26.WT. The experiment in a line: Cytostatic activity against mouse CT26.WT cells preincubated for 24 hrs under serum free condition followed by compound washout and further incubation for 48 hrs in presence of serum by MTT assay. The format is functional, cell-based. The gist of the method: as §1
Data set [4] can be described thus: Cytostatic activity against human M24 cells preincubated for 24 hrs under serum free condition followed by compound washout and further incubation for 48 hrs in presence of serum by MTT assay. The format is functional, cell-based. An outline of the steps: as §1
The nature of data set [5]: Cytostatic activity against human WM983B cells preincubated for 24 hrs under serum free condition followed by compound washout and further incubation for 48 hrs in presence of serum by MTT assay. The format is functional, cell-based. The gist of the method: as §1
A short description of data set [6]: Cytostatic activity against human PECAPJ41 cells preincubated for 24 hrs under serum free condition followed by compound washout and further incubation for 48 hrs in presence of serum by MTT assay. The format is functional, cell-based. The gist of the method:
as §1

For data set [7], the system named is HCT-116. The experiment in a line: Potency index, ratio of compound IC50 to Daunomycin IC50 for human HCT116 cells preincubated for 24 hrs under serum free condition followed by compound washout and further incubation for 48 hrs in presence of serum by MTT assay. The format is functional.
Data set [8] can be described thus: Drug uptake in lysosome of human HT-29 cells assessed as increase in fluorescence at 50 uM after 30 mins by LysoTracker deep red staining based confocal microscopic analysis. The conditions noted are these: ht-29, 0.5 h. The format is ADME, subcellular. The gist of the method: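 HT-29 cells were exposed to 50 µM conjugate for 30 min before imaging. Lysosomes were stained with LysoTracker Deep Red and mitochondria with MitoTracker Deep Red. Confocal imaging detected Dau at 550–600 nm.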

Data set [9] concerns HT-29. The experiment in a line: Cytotoxicity against human HT-29 cells assessed as reduction in cell viability by measuring decrease in fluorescence intensity at 100 uM incubated for 3 hrs by flow cytometry. The format is cell-based. The conditions noted are these: ht-29, 3 h. A general note: In flow cytometry, cells or beads pass a laser one at a time.
Data set [10] has as its system HT-29. The experiment in a line: Potency index, ratio of compound IC50 to Daunomycin IC50 for human HT-29 cells preincubated for 24 hrs under serum free condition followed by compound washout and further incubation for 48 hrs in presence of serum by MTT assay. The format is functional.
The next data set has as its system WiDr. The experiment in a line: Potency index, ratio of compound IC50 to Daunomycin IC50 for human WiDr cells preincubated for 24 hrs under serum free condition followed by compound washout and further incubation for 48 hrs in presence of serum by MTT assay. The format is functional.
For another data set, the system named is NCI-H1650. Briefly: Potency index, ratio of compound IC50 to Daunomycin IC50 for human NCI-H1650 cells preincubated for 24 hrs under serum free condition followed by compound washout and further incubation for 48 hrs in presence of serum by MTT assay. The format is functional.
Data set [11] can be described thus: Potency index, ratio of compound IC50 to Daunomycin IC50 for human WM983B cells preincubated for 24 hrs under serum free condition followed by compound washout and further incubation for 48 hrs in presence of serum by MTT assay. The format is functional.
A short description of data set [12]: Potency index, ratio of compound IC50 to Daunomycin IC50 for human PECAPJ41 cells preincubated for 24 hrs under serum free condition followed by compound washout and further incubation for 48 hrs in presence of serum by MTT assay. The format is functional.
The test system of another data set is OVCAR-3. The experiment in a line: Potency index, ratio of compound IC50 to Daunomycin IC50 for human OVCAR3 cells preincubated for 24 hrs under serum free condition followed by compound washout and further incubation for 48 hrs in presence of serum by MTT assay. The format is functional.
Data set [13] concerns HT-29. Briefly: Antitumor activity against human HT-29 cells xenografted in SCID mouse assessed as tumor growth inhibition by measuring decrease in tumor weight at 38.3 mg/kg, ip administered thrice in first week and twice in second week (on days 13, 16, 20, 23 and 27) starting from 13 days post inoculation measured at day 30 post inoculation relative to control. As to conditions: HT-29, ip; call rule not given here. The format is functional. An outline of the steps: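 Orthotopic HT-29 tumours in female SCID mice aged 6–8 weeks (22–27 g), 8 per group. Conjugates were given i.p. in water for injection at 10 mg/kg Dau content on days 13, 16, 20, 23 and 27. The study ended on day 30. Tumours were weighed against solvent controls, and livers were weighed as a toxicity read-out.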
Background: Xenograft models place foreign cells or tissue in a host animal.

Data set [14] in a line: Toxicity in SCID mouse xenografted with human HT-29 cells assessed as animal death at 38.3 mg/kg, ip administered thrice in first week and twice in second week (on days 13, 16, 20, 23 and 27) starting from 13 days post inoculation measured upto 30 days post inoculation. The format is organism-based. The conditions noted are these: in vivo. An outline of the steps:
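Female SCID mice (6–8 weeks, 22–27 g) with orthotopic HT-29 colon tumours. Conjugates given i.p. in distilled water for injection at 10 mg/kg Dau content (36.6 or 38.3 mg/kg conjugate) on days 13, 16, 20, 23 and 27, 8 mice/group. Study ended day 30; deaths and body weight recorded against a solvent-treated control group.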

Data set [15] can be described thus: Retention time of the compound using 0.1% TFA in water and 0.1% TFA in acetonitrile-water (80:20 v/v) as eluents by RP-HPLC analysis. The format is physicochemical. The gist of the method: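 Analytical RP-HPLC. Eluent A was 0.1% TFA in water and eluent B was 0.1% TFA in acetonitrile-water (80:20, v/v). Gradient: 0% B held to 5 min, then to 90% B at 50 min. Flow 1 mL/min, detection at 220 nm. The column was a Phenomenex Aeris Peptide XB-C18 (250×4.6 mm, 3.6 μm) or a Nucleosil C18 (5 μm, 100 Å, 250×4.6 mm), depending on the conjugate series.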

Data set [16] in a line: Drug uptake in human HT-29 cells incubated for 3 hrs by flow cytometry. The format is ADME, cell-based. As to conditions: ht-29, 3 h. The gist of the method:
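HT-29 cells were exposed to 100 µM conjugate for 3 h. Flow cytometry recorded the percentage of Dau-positive cells and the mean fluorescence intensity, in duplicate.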

The nature of data set [17]: Stability in 2.5% fetal bovine serum containing medium at 30 uM measured after 24 hrs by LC/MS analysis. The format is ADME, cell-free, Bos taurus. The conditions noted are these: cattle. An outline of the steps:
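Conjugates (30 μM) were incubated at 37 °C in medium containing 2.5% FBS. Samples were taken at 0, 3, 6 and 24 h, quenched with acetic acid, lyophilised, desalted on C18 spin columns and analysed by LC-MS. Cleavage products were identified by mass.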

As for `COc1cccc2c1C(=O)c1c(O)c3c(c(O)c1C2=O)C[C@@](O)(/C(C)=N/OCC(=O)N[C@@H](CC(C)C)C(=O)N[C@@H](CCCNC(=N)N)C(=O)N[C@@H](CCCNC(=N)N)C(=O)N[C@@H](Cc1ccc(O)cc1)C(=O)N[C@H](C(=O)N[C@@H](Cc1cnc[nH]1)C(=O)N[C@@H](CC(C)C)C(=O)N[C@@H](Cc1ccccc1)C(=O)N[C@@H](Cc1ccc(O)cc1)C(=O)N[C@@H](C)C(=O)N[C@H](C(N)=O)[C@@H](C)O)C(C)C)C[C@@H]3O[C@H]1C[C@H](N)[C@H](O)[C@H](C)O1` (X1-LRRYVHLFYAT-NH2), the Stability entry in [1] and in [17] was “Stable” throughout. For the same molecule, in data set [2], the Drug metabolism result is given as “Metabolite_Detected”. In addition, the IC50 with 4T1 worked out at 11.6 µM; with HCT-116 [3], 7.2 µM; with CT26.WT, 8.3 µM; in data set [4], 5.8 µM; in data set [5] it was 5.1 µM; in data set [6] it was 4.3 µM. Besides, the “Ratio IC50” value in the data set with HCT-116 [7] worked out at 57; in the data set with HT-29 [10] it was 57.1; with WiDr, 62.8; with NCI-H1650, 60.1; in data set [11], 114.6; in data set [12], 165.7. For the same molecule, the “Ratio IC50” value in the data set with OVCAR-3 stood at 24. Moreover, the Drug uptake result in data set [8] is “Active”; in data set [16] it was “Dose-dependent effect”. In addition, the Activity result with HT-29 [9] was “Toxic”; in data set [14] it was “Non-Toxic”. Besides, the inhibition in vivo at 38.3 mg/kg in the data set on HT-29 [13] came to 89%. Also, in data set [15], the Retention time is 31.2 to 33.2 min.

By IC50 is commonly meant the midpoint of a concentration-inhibition curve. Usually inhibition in vivo stands for the share of the control response that was lost under treatment.

The values above are taken from ChEMBL document CHEMBL4350976, “Sequence modification of heptapeptide selected by phage display as homing device for HT-29 colon cancer cells to improve the anti-tumour activity of drug delivery systems” (Eur J Med Chem, 2019).
